Assay results as given in ChEMBL document CHEMBL1938239, “Novel analgesic/anti-inflammatory agents: diarylpyrrole acetic esters endowed with nitric oxide releasing properties” (J Med Chem, 2011).
pIC50: −log10 of the molar value. Active and inactive are the calls of the source. The calls are words filed in the database; no cut-off is given here.

Legend:
Aorta [1] = assay: Vasorelaxation activity against KCl-induced contraction in isolated Wistar rat thoracic endothelium-denulated aortic rings; type: functional, tissue-based
How it was run: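 Endothelium-denuded thoracic aortic rings from male Wistar rats (250−350 g); denudation confirmed by <10% relaxation to 10 μM ACh. Rings precontracted with 30 mM KCl; compound added at 3-fold increasing concentrations, 1 nM to 10 μM. Isometric tension recorded. Emax given as % of KCl tone; pIC50 derived. Mean ± standard error of 6−10 experiments; repeated with 1 μM ODQ.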

Rattus norvegicus [2] = assay: Antiinflammatory activity against carrageenan-induced paw edema in Sprague-Dawley rat assessed as paw weight at 20 mg/kg, po administered 4 hrs post challenge measured after 30 mins (reference value: 32.6+/-2.7 g); type: functional
[3] = molecular target: T1, Prostaglandin G/H synthase 1 (Mus musculus) (UniProt P22437); assay: Inhibition of COX-1-mediated PGE2 production in arachidonic acid-stimulated mouse J774 cells at 10 uM incubated for 15 mins prior to arachidonic acid-challenge by radioimmunoassay; type: cell-based
T1 sequence (whole entry): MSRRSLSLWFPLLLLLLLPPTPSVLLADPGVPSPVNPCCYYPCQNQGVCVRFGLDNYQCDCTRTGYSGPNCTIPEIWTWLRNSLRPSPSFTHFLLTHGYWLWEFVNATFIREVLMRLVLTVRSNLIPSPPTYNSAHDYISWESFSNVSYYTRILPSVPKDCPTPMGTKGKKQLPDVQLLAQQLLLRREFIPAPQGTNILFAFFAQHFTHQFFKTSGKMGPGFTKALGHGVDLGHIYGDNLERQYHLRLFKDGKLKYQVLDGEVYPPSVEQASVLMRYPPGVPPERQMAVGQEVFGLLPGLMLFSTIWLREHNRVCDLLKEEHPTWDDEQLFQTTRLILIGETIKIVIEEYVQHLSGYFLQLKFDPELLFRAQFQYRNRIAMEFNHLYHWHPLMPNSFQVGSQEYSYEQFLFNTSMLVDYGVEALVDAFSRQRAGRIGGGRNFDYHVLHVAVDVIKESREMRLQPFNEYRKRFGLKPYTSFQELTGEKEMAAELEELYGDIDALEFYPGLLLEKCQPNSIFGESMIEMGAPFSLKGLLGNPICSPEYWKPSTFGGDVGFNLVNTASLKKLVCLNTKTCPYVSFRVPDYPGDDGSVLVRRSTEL
How it was run: (§1)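 J774 murine macrophages grown in DMEM with 10% FBS and allowed to adhere for 2 h at 37 °C. Where inhibition exceeded 50%, 0.01–1 μM was also tested. Supernatant PGE2 was measured by RIA as % inhibition versus control, in triplicate wells over three experiments. IC50 came from a sigmoidal variable-slope fit.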

[4] = molecular target: T2, Prostaglandin G/H synthase 2 (Homo sapiens, UniProt P35354); assay: Inhibition of COX2-mediated PGE2 production in LPS-induced human whole blood after 60 mins by radioimmunoassay
T2 sequence (P35354 whole entry): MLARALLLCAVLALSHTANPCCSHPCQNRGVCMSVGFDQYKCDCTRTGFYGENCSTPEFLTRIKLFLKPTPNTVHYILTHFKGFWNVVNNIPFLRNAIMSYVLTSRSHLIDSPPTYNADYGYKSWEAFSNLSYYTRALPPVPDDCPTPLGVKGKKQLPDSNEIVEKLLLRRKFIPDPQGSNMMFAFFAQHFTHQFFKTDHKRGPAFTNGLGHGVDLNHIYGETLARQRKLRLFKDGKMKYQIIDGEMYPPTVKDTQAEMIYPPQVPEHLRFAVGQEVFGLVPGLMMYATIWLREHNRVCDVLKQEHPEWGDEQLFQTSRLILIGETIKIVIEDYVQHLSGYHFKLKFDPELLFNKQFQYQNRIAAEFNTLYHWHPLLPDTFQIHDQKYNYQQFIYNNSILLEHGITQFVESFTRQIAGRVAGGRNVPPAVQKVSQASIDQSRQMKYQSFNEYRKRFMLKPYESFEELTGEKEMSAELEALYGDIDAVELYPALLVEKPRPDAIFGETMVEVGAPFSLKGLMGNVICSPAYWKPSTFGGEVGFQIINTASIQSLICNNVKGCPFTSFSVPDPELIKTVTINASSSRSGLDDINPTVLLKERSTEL

Rattus norvegicus [5] = assay: Antiinflammatory activity against carrageenan-induced paw edema in Sprague-Dawley rat assessed as paw weight at 20 mg/kg, po administered 4 hrs post challenge measured after 60 mins (reference value: 32.6+/-2.7 g); type: functional
[6] = molecular target: T3, Prostaglandin G/H synthase 1 (Mus musculus, UniProt P22437); assay: Inhibition of COX-1-mediated PGE2 production in arachidonic acid-stimulated mouse J774 cells incubated for 15 mins prior to arachidonic acid-challenge by radioimmunoassay; type: cell-based
T3 sequence (P22437 whole entry): T1 sequence (whole entry)
How it was run: as §1, with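 “2 h at 37 °C. Cells were pretreated with compound at 10 μM for 15 min, then given 15 μM arachidonic acid for 30 min at 37” for “2 h at 37”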

Rattus norvegicus [7] = assay: Antiinflammatory activity against carrageenan-induced paw edema in Sprague-Dawley rat assessed as paw weight at 40 mg/kg, po administered 4 hrs post challenge measured after 30 mins (reference value: 29.8+/-3.1 g); type: functional
Rattus norvegicus [8] = assay: Antiinflammatory activity against carrageenan-induced edema in Sprague-Dawley rat assessed as right hind paw volume at 40 mg/kg, po administered 4 hrs post challenge measured after 60 mins; type: functional
How it was run: (§2)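 Rats received intraplantar carrageenan. Right hind paw volume was measured 4 h after the carrageenan injection and compared with saline/carrageenan-treated controls. Oral dosing in CMC vehicle; volume recorded at 60 min after treatment.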

Rattus norvegicus [9] = assay: Antiinflammatory activity against carrageenan-induced edema in Sprague-Dawley rat assessed as right hind paw volume at 100 mg/kg, po administered 4 hrs post challenge measured after 60 mins; type: functional; how it was run: as §2
Rattus norvegicus [10] = assay: Antiinflammatory activity against carrageenan-induced paw edema in Sprague-Dawley rat assessed as paw weight at 100 mg/kg, po administered 4 hrs post challenge measured after 30 mins (reference value: 31.9+/-3.0 g); type: functional
Aorta [11] = assay: Vasorelaxation activity against KCl-induced contraction in isolated Wistar rat thoracic endothelium-denulated aortic rings in the presence of guanylate cyclase inhibitor ODQ; type: functional, tissue-based
How it was run: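 Thoracic aortic rings from male Wistar rats (250–350 g), endothelium removed by rubbing; rings relaxing ≥10% to ACh 10 μM on KCl 30 mM tone were discarded. ODQ 1 μM was incubated, then rings were contracted with KCl 30 mM and given 3-fold increasing concentrations of 1 nM–10 μM.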

Rattus norvegicus [12] = assay: Antiinflammatory activity against carrageenan-induced paw edema in Sprague-Dawley rat assessed as paw weight at 40 mg/kg, po administered 4 hrs post challenge measured after 60 mins (reference value: 29.8+/-3.1 g); type: functional
J774 = assay: Selectivity ratio of IC50 for COX1 in mouse J774 cells to IC50 for COX2 in mouse J774 cells; type: cell-based
How it was run: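 Ratio of J774 IC50s, COX-1 over COX-2. For COX-1, cells were pretreated with compound for 15 min, then given 15 μM arachidonic acid for 30 min at 37 °C. For COX-2, cells received E. coli LPS 10 μg/mL for 24 h with compound at 0.01–10 μM. PGE2 was measured by RIA in triplicate wells over three experiments. IC50 came from a sigmoidal fit.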

[13] = molecular target: Prostaglandin G/H synthase 1 (Homo sapiens, UniProt P23219); assay: Inhibition of platelet COX1-mediated TXB2 production in LPS-induced human whole blood after 60 mins by radioimmunoassay; type: tissue-based
Mus musculus [14] = assay: Analgesic activity in Swiss albino mouse abdominal constriction model assessed as reduction in acetic acid-induced writhing response for 10 mins at 40 mg/kg, po administered 30 mins prior to acetic acid-challenge measured after 5 mins relative to vehicle-treated control; type: functional, Abdomen; set-up: scale not given: the % may be the effect or the level left
How it was run: (§3)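 Male Swiss albino mice (23−25 g); 0.6% acetic acid (10 mL/kg) injected ip. Stretching movements counted for 10 min, starting 5 min after administration. Oral doses in carboxymethylcellulose (CMC) vehicle, compared with vehicle-treated mice.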

Rattus norvegicus [15] = assay: Antiinflammatory activity against carrageenan-induced edema in Sprague-Dawley rat assessed as right hind paw volume at 20 mg/kg, po administered 4 hrs post challenge measured after 60 mins; type: functional; how it was run: as §2
Rattus norvegicus [16] = assay: Antiinflammatory activity against carrageenan-induced paw edema in Sprague-Dawley rat assessed as paw weight at 100 mg/kg, po administered 4 hrs post challenge measured after 60 mins (reference value: 31.9+/-3.0 g); type: functional
Mus musculus [17] = assay: Analgesic activity in Swiss albino mouse abdominal constriction model assessed as reduction in acetic acid-induced writhing response at 30 mg/kg, po administered 30 mins prior to acetic acid-challenge measured after 5 mins relative to vehicle-treated control; type: functional, Abdomen; set-up: scale not given: the % may be the effect or the level left; how it was run: as §3
Rattus norvegicus [18] = assay: Antiinflammatory activity against carrageenan-induced edema in Sprague-Dawley rat assessed as right hind paw volume at 30 mg/kg, po administered 4 hrs post challenge measured after 60 mins; type: functional; how it was run: as §2
Rattus norvegicus [19] = assay: Antiinflammatory activity against carrageenan-induced paw edema in Sprague-Dawley rat assessed as paw weight at 30 mg/kg, po administered 4 hrs post challenge measured after 30 mins (reference value: 31.8+/-2.5 g); type: functional
Rattus norvegicus [20] = assay: Antiinflammatory activity against carrageenan-induced paw edema in Sprague-Dawley rat assessed as paw weight at 30 mg/kg, po administered 4 hrs post challenge measured after 60 mins (reference value: 31.8+/-2.5 g); type: functional
Rattus norvegicus [21] = assay: Analgesic activity in Sprague-Dawley rat assessed as reduction in carrageenan-induced paw hyperalgesia at 30 mg/kg, po administered 4 hrs post challenge measured after 30 mins relative to vehicle-treated control; set-up: scale not given: the % may be the effect or the level left
Rattus norvegicus [22] = assay: Antiinflammatory activity against carrageenan-induced paw edema in Sprague-Dawley rat assessed as paw weight at 30 mg/kg, po administered 4 hrs post challenge measured after 120 mins (reference value: 31.8+/-2.5 g); type: functional
Rattus norvegicus [23] = assay: Antiinflammatory activity against carrageenan-induced paw edema in Sprague-Dawley rat assessed as paw weight at 10 mg/kg, po administered 4 hrs post challenge measured after 60 mins (reference value: 61.5+/-3.4 g); type: functional
Rattus norvegicus [24] = assay: Antiinflammatory activity against carrageenan-induced paw edema in Sprague-Dawley rat assessed as paw weight at 10 mg/kg, po administered 4 hrs post challenge measured after 30 mins (reference value: 61.5+/-3.4 g); type: functional
Rattus norvegicus [25] = assay: Antiinflammatory activity against carrageenan-induced paw edema in Sprague-Dawley rat assessed as paw weight at 10 mg/kg, po administered 4 hrs post challenge measured after 120 mins (reference value: 61.5+/-3.4 g); type: functional
Rattus norvegicus [26] = assay: Antiinflammatory activity against carrageenan-induced edema in Sprague-Dawley rat assessed as right hind paw volume at 10 mg/kg, po administered 4 hrs post challenge measured after 60 mins; type: functional; how it was run: as §2
Rattus norvegicus [27] = assay: Antiinflammatory activity against carrageenan-induced paw edema in Sprague-Dawley rat assessed as paw weight at 20 mg/kg, po administered 4 hrs post challenge measured after 30 mins (reference value: 62.6+/-3.1 g); type: functional
Rattus norvegicus [28] = assay: Antiinflammatory activity against carrageenan-induced paw edema in Sprague-Dawley rat assessed as paw weight at 40 mg/kg, po administered 4 hrs post challenge measured after 30 mins (reference value: 61.3+/-3.0 g); type: functional
Rattus norvegicus [29] = assay: Antiinflammatory activity against carrageenan-induced paw edema in Sprague-Dawley rat assessed as paw weight at 40 mg/kg, po administered 4 hrs post challenge measured after 60 mins (reference value: 61.3+/-3.0 g); type: functional
Rattus norvegicus [30] = assay: Antiinflammatory activity against carrageenan-induced paw edema in Sprague-Dawley rat assessed as paw weight at 40 mg/kg, po administered 4 hrs post challenge measured after 120 mins (reference value: 61.3+/-3.0 g); type: functional
Rattus norvegicus [31] = assay: Antiinflammatory activity against carrageenan-induced paw edema in Sprague-Dawley rat assessed as paw weight at 20 mg/kg, po administered 4 hrs post challenge measured after 60 mins (reference value: 62.6+/-3.1 g); type: functional
Rattus norvegicus [32] = assay: Antiinflammatory activity against carrageenan-induced paw edema in Sprague-Dawley rat assessed as paw weight at 20 mg/kg, po administered 4 hrs post challenge measured after 120 mins (reference value: 62.6+/-3.1 g); type: functional
Mus musculus [33] = assay: Analgesic activity in Swiss albino mouse abdominal constriction model assessed as reduction in acetic acid-induced writhing response for 10 mins at 20 to 40 mg/kg, po administered 30 mins prior to acetic acid-challenge measured after 5 mins relative to vehicle-treated control; type: functional, organism-based; conditions: Abdomen; how it was run: as §3

Prostaglandin G/H synthase 1 (Homo sapiens, UniProt P23219), sequence (P23219 whole entry): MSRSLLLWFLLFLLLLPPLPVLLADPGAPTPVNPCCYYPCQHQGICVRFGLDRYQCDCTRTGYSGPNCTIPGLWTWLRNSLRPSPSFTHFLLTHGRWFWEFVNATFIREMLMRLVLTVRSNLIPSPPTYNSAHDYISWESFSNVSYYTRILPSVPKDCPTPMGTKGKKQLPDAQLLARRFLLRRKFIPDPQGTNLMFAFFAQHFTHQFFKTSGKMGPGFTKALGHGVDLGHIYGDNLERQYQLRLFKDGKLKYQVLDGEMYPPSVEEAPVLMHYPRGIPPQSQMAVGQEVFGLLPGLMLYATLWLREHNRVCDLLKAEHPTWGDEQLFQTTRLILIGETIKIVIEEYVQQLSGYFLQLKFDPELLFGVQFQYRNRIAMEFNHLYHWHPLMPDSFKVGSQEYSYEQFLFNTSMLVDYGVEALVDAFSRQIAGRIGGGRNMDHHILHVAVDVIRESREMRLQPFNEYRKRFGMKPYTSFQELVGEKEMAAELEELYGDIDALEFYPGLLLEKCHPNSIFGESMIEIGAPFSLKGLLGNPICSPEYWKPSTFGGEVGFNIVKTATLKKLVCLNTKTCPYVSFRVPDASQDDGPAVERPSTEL

Cc1c(CC(=O)OCCO[N+](=O)[O-])cc(-c2ccc(S(C)(=O)=O)cc2)n1-c1cccc(F)c1
pIC50 (Aorta [1]): 6.48
Activity (Rattus norvegicus [2]): 40.1 g
inhibition [3]: 36%
pIC50 [4]: 5.49
Activity (Rattus norvegicus [5]): 35.3 g
pIC50 [6]: < 5.00
Activity (Rattus norvegicus [7]): 54.1 g
Activity (Rattus norvegicus [8]): 2.17 mL
Activity (Rattus norvegicus [9]): 1.88 mL
Activity (Rattus norvegicus [10]): 57.2 g
Activity (Aorta [11]): inactive
Activity (Rattus norvegicus [12]): 38.7 g
Ratio IC50 (J774): > 526
pIC50 [13]: 5.02
Activity (Mus musculus [14]): 70%
Activity (Rattus norvegicus [15]): 2.52 mL
Activity (Rattus norvegicus [16]): 36.5 g

Cc1c(CC(=O)OCCO)cc(-c2ccc(S(C)(=O)=O)cc2)n1-c1cccc(F)c1
inhibition [3]: 33%
pIC50 [4]: 5.77
Activity (Mus musculus [17]): 70%
pIC50 [6]: < 5.00
Activity (Rattus norvegicus [18]): 2.51 mL
Activity (Rattus norvegicus [19]): 55.7 g
Activity (Rattus norvegicus [20]): 52.3 g
Ratio IC50 (J774): > 118
pIC50 [13]: 4.91
Activity (Rattus norvegicus [21]): 80%
Activity (Rattus norvegicus [22]): 39.3 g

Cc1ccc(-c2cc(C(F)(F)F)nn2-c2ccc(S(N)(=O)=O)cc2)cc1 [CELECOXIB]
Activity (Rattus norvegicus [23]): 57.1 g
Activity (Rattus norvegicus [24]): 54.3 g
Activity (Rattus norvegicus [25]): 54.9 g
Activity (Rattus norvegicus [26]): 1.36 mL

Cc1c(CC(=O)OCCCO)cc(-c2ccc(S(C)(=O)=O)cc2)n1-c1cccc(F)c1
Activity (Rattus norvegicus [27]): 41.2 g
inhibition [3]: 0%
pIC50 [6]: < 5.00
Activity (Rattus norvegicus [28]): 43.1 g
Activity (Rattus norvegicus [29]): 48.8 g
Activity (Rattus norvegicus [30]): 44.4 g
Ratio IC50 (J774): > 435
Activity (Rattus norvegicus [31]): 45.8 g
Activity (Rattus norvegicus [32]): 36.4 g
Activity (Mus musculus [33]): inactive
